Where “and” joins values, the source holds several entries; their conditions need not be identical. Equal entries are not always repeated.
Assay: Pharmacokinetics in nude mice after single IP or PO dose
Type: in vivo, athymic nude (Nu/Nu) mice
Conditions: for AUC0-t/Dose: n=4; for AUC(0-t) / Cmax / MRT / Vd/F / MRT inf / Tmax / half-life / AUC(0-inf): female, athymic nude (Nu/Nu), mouse, plasma
How it was run: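 Female athymic nude mice, 3–4 weeks old, received a single 0.1 mL dose at 10, 20 or 40 mg/kg, given IP or by oral gavage. Vehicle was cremophor:ethanol:PBS (12.5:12.5:75). Four to five mice per group were killed at 0.5, 1, 4, 8 and 12 h. Cardiac blood went into sodium citrate on ice. Plasma was protein-precipitated with internal standard and assayed by UPLC/MS/MS (5–1000 ng/mL). Pooled non-compartmental analysis used linear/log-linear trapezoids.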

## CCn1c2ccccc2c2cc(Nc3ccnc(NCCCN4CCOCC4)n3)ccc21 [EHop-016, (N4-(9-Ethyl-9H-carbazol-3-yl)-N2-(3-morpholin-4-yl-propyl)-pyrimidine-2,4-diamine)]
PO vs IP, range over the tested doses
  relative bioavailability after oral gavage: 26% - 40%
PO vs corresponding IP dosages
  plasma drug concentrations lower after PO than after IP: ~ 10 times
PO, 10 mg/kg
  Cl/F: 1315.3 mL/h and 1315.3 ± 281.7 mL/h
  Lambda-z: .20 ± .01 hr ^−1
  AUC0-t/Dose: 13.37 ± 2.25
PO, 20 mg/kg
  Frel (relative bioavailability, PO to IP): 33.4 ± 4.9%
  AUC0-t/Dose: 12.85 ± 3.11
PO, 40 mg/kg
  Cl/F: 1251.4 mL/h and 1251.4 ± 388.1 mL/h
  Frel (relative bioavailability, PO to IP): 26.0 ± 3.1%
  Lambda-z: .12 ± .001 hr ^−1
  AUC0-t/Dose: 12.17 ± 2.9
PO, range over doses
  clearance (Cl/F): 1251 to 1315 mL/h
PO, range over the tested doses
  elimination half-life (t1/2): 3.44 to 5.87 h
After IP doses, approximately
  Vss: 65 to 72 L/kg BW
ip
  AUC(0-t): 328 to 1870 ng·h/mL
  Cmax: 163 to 835 ng/mL
  MRT: 4.21 to 6.75 h
  Vd/F: 2.2 to 4.1 L
ip, 10 mg/kg
  AUC(0-t): 328 ± 42.1 ng·h/mL
  Cmax: 163 ± 17.7 ng/mL
  MRT inf: 6.75 ± 0.27 h
  Tmax: 30 min
  Vd/F: 4.09 ± 0.297 L
ip, 10 mg/kg, t1/2, IP
  half-life: 344 ± 25.8 min
ip, 20 mg/kg
  AUC(0-t): 768 ± 70.6 ng·h/mL
  Cmax: 455 ± 50.3 ng/mL
  MRT inf: 4.73 ± 0.27 h
  Tmax: 30 min
  Vd/F: 3.12 ± 0.0927 L
ip, 20 mg/kg, t1/2, IP
  half-life: 280 ± 21 min
ip, 40 mg/kg
  AUC(0-inf): 328 to 1870 ng·h/mL
  AUC(0-t): 1870 ± 217 ng·h/mL
  Cmax: 834 ± 88.9 ng/mL
  MRT inf: 4.21 ± 0.14 h
  Tmax: 30 min
  Vd/F: 2.16 ± 0.337 L
ip, 40 mg/kg, t1/2, IP
  half-life: 227 ± 7.2 min
other: intraperitoneal and oral, 20 mg/kg
  Tmax: 30 min
po
  AUC(0-t): 134 to 487 ng·h/mL
  Cmax: 26 to 90 ng/mL
  MRT: 6.59 to 8.76 h
  Vd/F: 6.5 to 10.6 L
po, 10 mg/kg
  AUC(0-t): 134 ± 22.5 ng·h/mL
  Cmax: 26.1 ± 10.1 ng/mL
  MRT inf: 6.59 ± 0.37 h
  Tmax: 30 min
  Vd/F: 6.53 ± 1.78 L
po, 10 mg/kg, t1/2, PO
  half-life: 206 ± 9 min
po, 20 mg/kg
  AUC(0-t): 257 ± 62.3 ng·h/mL
  Cmax: 35.1 ± 11 ng/mL
  Tmax: 60 min
po, 40 mg/kg
  AUC(0-inf): 133 to 487 ng·h/mL
  AUC(0-t): 487 ± 116 ng·h/mL
  Cmax: 89.7 ± 17.6 ng/mL
  MRT inf: 8.76 ± 0.43 h
  Tmax: 30 min
  Vd/F: 10.6 ± 3.39 L
po, 40 mg/kg, t1/2, PO
  half-life: 352 ± 3.6 min
Suggested by Vss values
  share of the drug in the bloodstream: < 1%
